Source: ChEMBL document CHEMBL3244330, “Structure--activity relationships of n-substituted dopamine and 2-amino-6,7-dihydroxy-1,2,3,4-tetrahydronaphthalene analogues: behavioral effects in lesioned and reserpinized mice” (J Med Chem, 1979)
The source made the active and inactive calls. The calls are words filed in the database; no cut-off is given here.

Assays:
Mus musculus [1] = test: Postural effect on caudectomized Swiss albino mouse assessed as latency to onset time of asymmetric postural effect at 26.8 mg/kg, ip; assay type: functional, organism-based; design: dose 26.8 mg/kg
How it was run: (§1)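 Male Swiss albino Hale-Stoner mice with right caudectomy by suction, used if responsive to apomorphine 4 weeks post-lesion. Compound in 0.9% saline given ip, maximum 0.348 mmol/kg. 18 mice per compound in random groups of six, retested after 5–6 day intervals. Onset latency and duration of asymmetric posture recorded; mean ± SE from six animals.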

Mus musculus [2] = test: Postural effect on caudectomized Swiss albino mouse assessed as time duration of asymmetric posture at 107.2 mg/kg, ip; assay type: functional; conditions: route intraperitoneal; how it was run: as §1
Mus musculus [3] = test: Postural effect on caudectomized Swiss albino mouse assessed as latency to onset time of asymmetric postural effect at 107.2 mg/kg, ip; assay type: functional; conditions: route intraperitoneal; how it was run: as §1
Mus musculus [4] = test: Reversal of reserpine-induced catalepsy in ip dosed Swiss albino (CD1) mouse; assay type: functional
How it was run: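 Male Swiss albino CD1 mice, 5 weeks old, got reserpine 5 mg/kg ip, then α-MTM 250 mg/kg ip 17 h later, then the test drug ip 4 h after that. Catalepsy was scored by the rubber-stopper test (time to step off the stopper). At least four doses were used, with ≥8 mice per dose. ED50 was taken from a log-probit plot of percent responders against dose.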

Mus musculus [5] = test: Postural effect on caudectomized Swiss albino mouse assessed as latency to onset time of asymmetric postural effect at 96 mg/kg, ip; assay type: functional, organism-based; design: dose 96 mg/kg
How it was run: (§2)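 Male Swiss albino Hale-Stoner mice with a right caudectomy made by suction. A lesion was accepted if the mouse responded to apomorphine 4 weeks after surgery. Compounds were dissolved in 0.9% saline and injected ip at random into groups of six, with a maximum dose of 0.348 mmol/kg. 18 mice were used per compound, and mice were retested after 5–6 day intervals. Onset and duration of the asymmetric posture are reported as mean ± SE from six animals.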

Mus musculus [6] = test: Postural effect on caudectomized Swiss albino mouse assessed as latency to onset time of asymmetric postural effect at 90.8 mg/kg, ip; assay type: functional, organism-based; design: dose 90.8 mg/kg; how it was run: as §2
Mus musculus [7] = test: Postural effect on caudectomized Swiss albino mouse assessed as latency to onset time of asymmetric postural effect at 102.2 mg/kg, ip; assay type: functional, organism-based; design: dose 102.2 mg/kg; how it was run: as §1
Mus musculus [8] = test: Postural effect on caudectomized Swiss albino mouse assessed as time duration of asymmetric posture at 56 mg/kg, ip; assay type: functional; conditions: route intraperitoneal
How it was run: (§3)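 Male Swiss albino Hale-Stoner mice given a right caudectomy by suction. The lesion counted as successful if the mice reacted to apomorphine 4 weeks later. Drug was given ip in 0.9% saline, up to 0.348 mmol/kg, to randomised groups of six, with 5-6 days before reuse. Onset and duration of asymmetric posture are reported as mean ± SE from six animals.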

Mus musculus [9] = test: Postural effect on caudectomized Swiss albino mouse assessed as latency to onset time of asymmetric postural effect at 28 mg/kg, ip; assay type: functional; conditions: route intraperitoneal; how it was run: as §2
Mus musculus [10] = test: Postural effect on caudectomized Swiss albino mouse assessed as time duration of asymmetric posture at 28 mg/kg, ip; assay type: functional; conditions: route intraperitoneal; how it was run: as §2
Mus musculus [11] = test: Postural effect on caudectomized Swiss albino mouse assessed as latency to onset time of asymmetric postural effect at 56 mg/kg, ip; assay type: functional; conditions: route intraperitoneal; how it was run: as §2
Mus musculus [12] = test: Postural effect on caudectomized Swiss albino mouse assessed as time duration of asymmetric posture at 858 mg/kg, ip; assay type: functional; conditions: route intraperitoneal
Mus musculus [13] = test: Postural effect on caudectomized Swiss albino mouse assessed as latency to onset time of asymmetric postural effect at 858 mg/kg, ip; assay type: functional; conditions: route intraperitoneal
Mus musculus [14] = test: Postural effect on caudectomized Swiss albino mouse assessed as latency to onset time of asymmetric postural effect at 67.8 mg/kg, ip; assay type: functional; conditions: route intraperitoneal; how it was run: as §2
Mus musculus [15] = test: Postural effect on caudectomized Swiss albino mouse assessed as time duration of asymmetric posture at 22.6 mg/kg, ip; assay type: functional; conditions: route intraperitoneal; how it was run: as §2
Mus musculus [16] = test: Postural effect on caudectomized Swiss albino mouse assessed as latency to onset time of asymmetric postural effect at 22.6 mg/kg, ip; assay type: functional; conditions: route intraperitoneal; how it was run: as §2
Mus musculus [17] = test: Postural effect on caudectomized Swiss albino mouse assessed as latency to onset time of asymmetric postural effect at 45.2 mg/kg, ip; assay type: functional; conditions: route intraperitoneal; how it was run: as §2
Mus musculus [18] = test: Postural effect on caudectomized Swiss albino mouse assessed as time duration of asymmetric posture at 67.8 mg/kg, ip; assay type: functional; conditions: route intraperitoneal; how it was run: as §3
Mus musculus [19] = test: Postural effect on caudectomized Swiss albino mouse assessed as time duration of asymmetric posture at 45.2 mg/kg, ip; assay type: functional; conditions: route intraperitoneal; how it was run: as §2
Mus musculus [20] = test: Postural effect on caudectomized Swiss albino mouse assessed as latency to onset time of asymmetric postural effect at 85 mg/kg, ip; assay type: functional, organism-based; design: dose 85 mg/kg; how it was run: as §2
Mus musculus [21] = test: Postural effect on caudectomized Swiss albino mouse assessed as time duration of asymmetric posture at 105.1 mg/kg, ip; assay type: functional; conditions: route intraperitoneal; how it was run: as §2
Mus musculus [22] = test: Postural effect on caudectomized Swiss albino mouse assessed as latency to onset time of asymmetric postural effect at 92 mg/kg, ip; assay type: functional; conditions: route intraperitoneal; how it was run: as §2
Mus musculus [23] = test: Postural effect on caudectomized Swiss albino mouse assessed as time duration of asymmetric posture at 78.9 mg/kg, ip; assay type: functional; conditions: route intraperitoneal; how it was run: as §3
Mus musculus [24] = test: Postural effect on caudectomized Swiss albino mouse assessed as latency to onset time of asymmetric postural effect at 26.3 mg/kg, ip; assay type: functional, organism-based; design: dose 26.3 mg/kg; how it was run: as §2
Mus musculus [25] = test: Postural effect on caudectomized Swiss albino mouse assessed as latency to onset time of asymmetric postural effect at 52.6 mg/kg, ip; assay type: functional, organism-based; design: dose 52.6 mg/kg; how it was run: as §2
Mus musculus [26] = test: Postural effect on caudectomized Swiss albino mouse assessed as latency to onset time of asymmetric postural effect at 105.1 mg/kg, ip; assay type: functional; conditions: route intraperitoneal; how it was run: as §2
Mus musculus [27] = test: Postural effect on caudectomized Swiss albino mouse assessed as time duration of asymmetric posture at 92 mg/kg, ip; assay type: functional; conditions: route intraperitoneal; how it was run: as §3
Mus musculus [28] = test: Postural effect on caudectomized Swiss albino mouse assessed as latency to onset time of asymmetric postural effect at 78.9 mg/kg, ip; assay type: functional; conditions: route intraperitoneal; how it was run: as §2
Mus musculus [29] = test: Reversal of reserpine-induced catalepsy in Swiss albino (CD1) mouse at 0.348 mmol/kg, ip; assay type: functional, organism-based
Mus musculus [30] = test: Postural effect on caudectomized Swiss albino mouse assessed as latency to onset time of asymmetric postural effect at 100.5 mg/kg, ip; assay type: functional, organism-based; design: dose 100.5 mg/kg; how it was run: as §2

In the case of CN(CCc1ccccc1)CCc1ccc(O)c(O)c1.Cl, the Activity (Mus musculus [1]) is reported as “inactive”, the Time (Mus musculus [2]) is reported as 21.2 min and the Time (Mus musculus [3]) is reported as 6.9 min. The ED50 (Mus musculus [4]) was 101 mg/kg.

With CN(C)CCc1ccc(O)c(O)c1 the Activity (Mus musculus [5]) was “inactive”.

With CCCCNCCc1ccc(O)c(O)c1 the Activity (Mus musculus [6]) was “inactive”.

Oc1ccc(CCNCCc2ccccc2)cc1O was tested, and the Activity (Mus musculus [7]) was “inactive”.

CCCN(CCc1ccc(O)c(O)c1)Cc1ccccc1.Cl showed a Time (Mus musculus [8]) of 26.6 min, a Time (Mus musculus [9]) of 5.2 min and a Time (Mus musculus [10]) of 7.8 min. It also gave a Time (Mus musculus [11]) of 5.7 min and an ED50 (Mus musculus [4]) of 21 mg/kg.

For N[C@@H](Cc1ccc(O)c(O)c1)C(=O)O [LEVODOPA], the Time (Mus musculus [12]) was 24 min, the Time (Mus musculus [13]) was 17.7 min and the ED50 (Mus musculus [4]) was 248 mg/kg.

CCCN(CC)CCc1ccc(O)c(O)c1.Cl was tested, and the Time (Mus musculus [14]) was 3.6 min, the Time (Mus musculus [15]) was 2.3 min and the Time (Mus musculus [16]) was 3.2 min. The Time (Mus musculus [17]) was 3.2 min, the Time (Mus musculus [18]) was 11.2 min and the Time (Mus musculus [19]) was 6.3 min. For the same molecule, the ED50 (Mus musculus [4]) was 33 mg/kg.

With CCCCCN(C)CCc1ccc(O)c(O)c1.Cl the ED50 (Mus musculus [4]) was 46 mg/kg.

With CCCCCNCCc1ccc(O)c(O)c1 the Activity (Mus musculus [6]) was “inactive”.

For CNCCc1ccc(O)c(O)c1, the Activity (Mus musculus [20]) was “inactive”.

Work on CCC(C)N(CCc1ccc(O)c(O)c1)C(C)CC.Cl (stereo not given) yielded a Time (Mus musculus [21]) of 10.8 min, a Time (Mus musculus [22]) of 5.2 min and a Time (Mus musculus [23]) of 7 min. The Activity (Mus musculus [24]) was “inactive”, the Activity (Mus musculus [25]) was “inactive” and the Time (Mus musculus [26]) was 5 min. For the same molecule, the Time (Mus musculus [27]) was 7 min, the Time (Mus musculus [28]) was 1.8 min and the Activity (Mus musculus [29]) was “inactive”.

CC(C)CNCCc1ccc(O)c(O)c1 was tested, and the Activity (Mus musculus [30]) was “inactive”.
